Test results from EPA's CvTdb concentration-time database.

How the values were obtained:
Rat [1] = assay: concentration in brain after dosing; conditions: 5 min; dosed: alpha-Thujone; 50 mg/kg; oral; Female; Harlan Sprague Dawley
Rat [2] = assay: concentration in brain after dosing; conditions: 2 min; dosed: alpha-Thujone; 50 mg/kg; oral; Male; Harlan Sprague Dawley
Rat [3] = assay: concentration in brain after dosing; conditions: 1.5 h; dosed: alpha-Thujone; 25 mg/kg; oral; Male; Harlan Sprague Dawley
Rat [4] = assay: concentration in brain after dosing; conditions: 0.5 h; dosed: alpha-Thujone; 50 mg/kg; oral; Female; Harlan Sprague Dawley
Rat [5] = assay: concentration in plasma after dosing; conditions: 0.5 h; dosed: alpha-Thujone; 50 mg/kg; oral; Female; Harlan Sprague Dawley
Rat [6] = assay: concentration in plasma after dosing; conditions: dosed: Pyridine, 5 mg/kg, iv, Male, F344
Rat [7] = assay: concentration in plasma after dosing; conditions: dosed: Methyleugenol, 37 mg/kg, oral, Female, F344/N
human = assay: concentration in blood after dosing; negative times count back from the end of exposure; conditions: dosed: trichloroethylene, 100 ppm, inhalation, duration: 4 hr, person
Procedure, shortened: (§1)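 Points were largely digitised from plot screenshots with WebPlotDigitizer or otherwise copied from tables, and they remain in the units each source reported. They come from published in vivo toxicokinetic studies and two structured collections. Sampling and analytical methods follow each source and were often not reported.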

Rat [8] = assay: concentration in plasma after dosing; conditions: 9 h; dosed: Primidone; 30 mg/kg; oral; Female; F344
Rat [9] = assay: concentration in plasma after dosing; conditions: 3 h; dosed: Primidone; 130 mg/kg; oral; Female; F344
Rat [10] = assay: concentration in plasma after dosing; conditions: 3 h; dosed: Primidone; 80 mg/kg; oral; Male; F344
Rat [11] = assay: concentration in plasma after dosing; conditions: 0.25 h; dosed: Primidone; 30 mg/kg; oral; Male; F344
Mouse [12] = assay: concentration in plasma after dosing; conditions: 2.5 min; dosed: 2-Hydroxy-4-methoxybenzophenone; 250 mg/kg; oral; Male; B6C3F1
Mouse [13] = assay: concentration in plasma after dosing; conditions: 10 min; dosed: 2-Hydroxy-4-methoxybenzophenone; 500 mg/kg; oral; Male; B6C3F1
Rat [14] = assay: concentration in plasma after dosing; conditions: dosed: 2-Hydroxy-4-methoxybenzophenone, 500 mg/kg, oral, Female, F344
Rat [15] = assay: concentration in plasma after dosing; conditions: dosed: 2-Hydroxy-4-methoxybenzophenone, 250 mg/kg, oral, Female, F344
Rat [16] = assay: concentration in plasma after dosing; conditions: dosed: 2-Hydroxy-4-methoxybenzophenone, 500 mg/kg, oral, Male, F344
Rat [17] = assay: concentration in plasma after dosing; conditions: dosed: 2-Hydroxy-4-methoxybenzophenone, 100 mg/kg, oral, Male, F344
Mouse [18] = assay: concentration in plasma after dosing; conditions: 10 min; dosed: 2-Hydroxy-4-methoxybenzophenone; 250 mg/kg; oral; Male; B6C3F1
Mouse [19] = assay: concentration in plasma after dosing; conditions: dosed: 2,4-Dichlorophenoxyacetic acid, 5.2 mg/kg, oral, Male, B6C3F1
Hamster [20] = assay: concentration in plasma after dosing; conditions: dosed: 2,4-Dichlorophenoxyacetic acid, 2.0 mg/kg, oral, Male, Syrian Golden
Procedure, shortened: as §1

Hamster [21] = assay: concentration in plasma after dosing; conditions: dosed: 2,4-Dichlorophenoxyacetic acid, Male, Syrian Golden
Procedure, shortened: as §1

Rat [22] = assay: concentration in liver after dosing; conditions: 24 h; dosed: Perfluorohexane-1-sulphonic acid – potassium salt; 16 mg/kg; oral; Female; F344
Rat [23] = assay: concentration in kidney after dosing; conditions: 24 h; dosed: Perfluorohexane-1-sulphonic acid – potassium salt; 16 mg/kg; oral; Female; F344

CC(C)[C@]12CC(=O)[C@H](C)[C@H]1C2 [alpha-Thujone]
Conditions | concentration in brain [ng/g] | concentration in plasma [ng/mL]
Rat [1] | 105 | –
Rat [2] | 385 | –
Rat [3] | 388 | –
Rat [4] | 865 | –
Rat [5] | – | 475

c1ccncc1 [Pyridine]
Rat [6]
Conditions | concentration in plasma [ng/mL]
0.25 h | 3670
6 h | 1390

C=CCc1ccc(OC)c(OC)c1 [Methyleugenol]
Rat [7]
Conditions | concentration in plasma [ng/mL]
6 h | 6.14
10 min | 424

OCC(Cl)(Cl)Cl [trichloroethanol (free)]
human
Conditions | concentration in blood [ng/mL]
0.2798 h | 3060
0.518 h | 2980
1.034 h | 2890
2.025 h | 2710
4.029 h | 2290
5.972 h | 2030
7.955 h | 1690
9.937 h | 1480
11.96 h | 1270
13.96 h | 1070
15.94 h | 1010
17.94 h | 738

human, during exposure
Conditions | concentration in blood [ng/mL]
-58 s | 2860
-3.486 h | 220
-3.013 h | 632
-2.028 h | 1480
-0.9832 h | 2280

CCC1(c2ccccc2)C(=O)NCNC1=O [Primidone]
Conditions | concentration in plasma [ng/mL]
Rat [8] | 6000
Rat [9] | 50400
Rat [10] | 37200
Rat [11] | 8900

O=C(c1ccccc1)c1ccc(O)cc1O [2,4-Dihydroxybenzophenone]
Conditions | concentration in plasma [ng/mL]
Mouse [12] | 149
Mouse [13] | 1690
Mouse [18] | 392

Conditions | concentration in plasma [ng/mL]
Rat [14], 0.5 h | 675
Rat [14], 12 h | 221
Rat [15], 3 h | 213
Rat [15], 10 min | 128
Rat [16], 0.5 h | 162
Rat [16], 12 h | 148
Rat [17], 0.25 h | 61.2
Rat [17], 4 h | 48.4

O=C(O)COc1ccc(Cl)cc1Cl [2,4-Dichlorophenoxyacetic acid]
concentration in plasma [ng/mL]
Conditions | 0.25 h | 0.5 h | 2 h | 2.5 h | 3 h | 4 h | 5 min | 6 h | 10 min
Hamster [20] | – | – | – | 200 | – | – | 2770 | – | 10300
Mouse [19] | 12300 | 19700 | 9630 | – | 13400 | 13300 | 6510 | 4310 | –

concentration in plasma [ng/mL], Hamster [21]
Conditions | 2.0 mg/kg | 8.0 mg/kg | 40 mg/kg
0.25 h, iv | – | 21300 | –
0.25 h, oral | 7560 | 16500 | 68500
0.5 h, oral | – | 3990 | 84200
1 h, iv | – | 1050 | –
1 h, oral | – | 5860 | 19100
1.5 h, iv | – | 915 | –
1.5 h, oral | – | 1080 | 29600
2 h, iv | – | 186 | –
2 h, oral | – | 1120 | 25400
2.5 h, oral | 1930 | – | –
2.5 min, iv | – | 127000 | –
2.5 min, oral | 217 | – | –
4 h, oral | – | 820 | 2830
5 min, iv | – | 77100 | –
5 min, oral | 453 | 19500 | 81600
6 h, oral | – | 1350 | 2700
10 min, iv | – | 42400 | –
10 min, oral | 2080 | – | –
20 min, iv | – | 20700 | –
40 min, iv | – | 3980 | –

O=S(=O)([O-])C(F)(F)C(F)(F)C(F)(F)C(F)(F)C(F)(F)C(F)(F)F.[K+] [Perfluorohexane-1-sulphonic acid – potassium salt]
Conditions | concentration in kidney [ng/g] | concentration in liver [ng/g]
Rat [22] | – | 78000
Rat [23] | 43700 | –
